Test results as given in ChEMBL document CHEMBL4257569, “Novel KV7 ion channel openers for the treatment of epilepsy and implications for detrusor tissue contraction” (Bioorg Med Chem Lett, 2018).
Converted amounts (≈) assume the structure as drawn. The source made the active and inactive calls.

What was measured:
Mus musculus [1] = assay: Anti-seizure activity in CD-1 mouse model of pentylenetetrazol-induced tonic seizures assessed as effect on time to onset of seizure at 10 to 60 mg/kg, po; type: functional, organism-based
Mus musculus [2] = assay: Anti-seizure activity in CD-1 mouse model of pentylenetetrazol-induced clonic seizures assessed as effect on time to onset of seizure at 10 to 60 mg/kg, po; type: functional, organism-based
[3] = Kinetic aqueous solubility of the compound by CAD or CLND method; type: physicochemical; details: buffer; read-out: Kinetic_solubility
[4] = target: T1, Potassium voltage-gated channel subfamily KQT member 4 (Homo sapiens, UniProt P56696); assay: Activation of human Kv7.4 by patch clamp method
T1 sequence (P56696 whole entry): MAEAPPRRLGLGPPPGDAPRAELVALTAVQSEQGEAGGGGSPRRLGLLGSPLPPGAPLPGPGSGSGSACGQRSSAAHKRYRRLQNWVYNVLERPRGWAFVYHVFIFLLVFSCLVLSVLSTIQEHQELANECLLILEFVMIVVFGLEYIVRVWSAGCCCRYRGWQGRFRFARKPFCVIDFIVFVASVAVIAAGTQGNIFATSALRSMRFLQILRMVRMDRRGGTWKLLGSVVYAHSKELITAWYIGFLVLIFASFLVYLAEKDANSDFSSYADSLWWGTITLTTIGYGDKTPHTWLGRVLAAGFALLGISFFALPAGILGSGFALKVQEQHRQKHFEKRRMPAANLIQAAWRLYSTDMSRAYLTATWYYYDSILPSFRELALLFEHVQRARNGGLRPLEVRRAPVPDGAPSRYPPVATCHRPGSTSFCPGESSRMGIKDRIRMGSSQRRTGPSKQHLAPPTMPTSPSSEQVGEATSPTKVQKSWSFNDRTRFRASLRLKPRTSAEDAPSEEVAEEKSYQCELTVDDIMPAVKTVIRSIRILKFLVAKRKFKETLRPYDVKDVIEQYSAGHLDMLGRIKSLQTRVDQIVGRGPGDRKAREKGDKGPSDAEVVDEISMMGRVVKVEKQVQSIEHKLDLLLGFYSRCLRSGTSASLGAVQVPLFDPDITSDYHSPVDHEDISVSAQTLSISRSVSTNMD

P-gp = assay: Substrate activity at P-gp (unknown origin) assessed as efflux ratio; type: ADME; details: human, not told
[5] = Inhibition of carbachol-induced contraction in human bladder at 10 uM; type: tissue-based, Urinary bladder
[6] = target: Voltage-gated potassium channel, KQT; KCNQ2(Kv7.2)/KCNQ3(Kv7.3) (Homo sapiens, UniProt O43525+O43526); assay: Activation of human Kv7.2/7.3 by patch clamp method
How it was run: (§1)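 Kv7.2/7.3 EC50s were measured on the IonWorks Quattro (IWQ) automated patch-clamp platform. Efficacy is expressed as % of the maximal response to the reference opener ML213.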

[7] = target: Voltage-gated potassium channel KCNQ3/KCNQ5 (Homo sapiens, UniProt O43525+Q9NR82); assay: Activation of human Kv7.3/7.5 by patch clamp method
[8] = target: T2, Voltage-gated potassium channel, KQT; KCNQ2(Kv7.2)/KCNQ3(Kv7.3) (Homo sapiens) (UniProt O43526+O43525); assay: Activation of human Kv7.2/7.3 by patch clamp method relative to ML213; how it was run: as §1
[9] = target: T2, Voltage-gated potassium channel, KQT; KCNQ2(Kv7.2)/KCNQ3(Kv7.3) (Homo sapiens); assay: Activation of human Kv7.2/7.3 assessed as difference in G-V midpoint between pre-compound and post-compound conditions at 0.24 uM at -90 mV holding potential by QPatch method; type: protein-complex assay
[10] = Activation of Kv7 from rat cortical neurons assessed as reduction in spontaneous neuronal firing activity after 15 mins by multi-electrode array method; details: 0.25 h
Mus musculus [11] = assay: Dose normalized AUC (0 to t) in iv dosed mouse; type: ADME, organism-based; details: in vivo
Mus musculus [12] = assay: Anti-seizure activity in CD-1 mouse assessed as increase in seizure threshold at 10 to 60 mg/kg, po by maximal electroshock-threshold test; type: functional, organism-based
[13] = target: T2, Voltage-gated potassium channel, KQT; KCNQ2(Kv7.2)/KCNQ3(Kv7.3) (Homo sapiens); assay: Activation of human Kv7.2/7.3 assessed as difference in G-V midpoint between pre-compound and post-compound conditions at 1.2 uM at -90 mV holding potential by QPatch method; type: protein-complex assay
[14] = Clearance in iv dosed mouse; type: ADME, organism-based; details: in vivo
[15] = Ratio of drug level in brain to blood of iv dosed mouse; type: ADME, organism-based; details: brain and blood
[16] = target: T2, Voltage-gated potassium channel, KQT; KCNQ2(Kv7.2)/KCNQ3(Kv7.3) (Homo sapiens); assay: Activation of human Kv7.2/7.3 assessed as difference in G-V midpoint between pre-compound and post-compound conditions at 30 uM at -90 mV holding potential by QPatch method; type: protein-complex assay
Mus musculus [17] = assay: Toxicity in CD-1 mouse at 10 to 60 mg/kg, po by rotarod test; type: organism-based; details: in vivo
[18] = target: T2, Voltage-gated potassium channel, KQT; KCNQ2(Kv7.2)/KCNQ3(Kv7.3) (Homo sapiens); assay: Activation of human Kv7.2/7.3 assessed as difference in G-V midpoint between pre-compound and post-compound conditions at 0.048 uM at -90 mV holding potential by QPatch method; type: protein-complex assay
[19] = target: T2, Voltage-gated potassium channel, KQT; KCNQ2(Kv7.2)/KCNQ3(Kv7.3) (Homo sapiens); assay: Activation of human Kv7.2/7.3 assessed as difference in G-V midpoint between pre-compound and post-compound conditions at 6 uM at -90 mV holding potential by QPatch method; type: protein-complex assay
[20] = Activation of human Kv7.2 W236L mutant/Kv7.3 W265L mutant expressed in CHO cells assessed as 86Rb efflux at 0.001 to 100 uM after 10 mins by microbeta liquid scintillation counting analysis; type: cell-based
[21] = target: T2, Voltage-gated potassium channel, KQT; KCNQ2(Kv7.2)/KCNQ3(Kv7.3) (Homo sapiens); assay: Activation of human wild type Kv7.2/7.3 expressed in CHO cells assessed as 86Rb efflux at 0.001 to 100 uM after 10 mins by microbeta liquid scintillation counting analysis; type: cell-based
[22] = target: T2, Voltage-gated potassium channel, KQT; KCNQ2(Kv7.2)/KCNQ3(Kv7.3) (Homo sapiens); assay: Activation of human Kv7.2/7.3 assessed as difference in G-V midpoint between pre-compound and post-compound conditions at 3 uM at -90 mV holding potential by QPatch method; type: protein-complex assay
[23] = target: T2, Voltage-gated potassium channel, KQT; KCNQ2(Kv7.2)/KCNQ3(Kv7.3) (Homo sapiens); assay: Activation of human Kv7.2/7.3 assessed as difference in G-V midpoint between pre-compound and post-compound conditions at 2 uM at -90 mV holding potential by QPatch method; type: protein-complex assay
[24] = target: T2, Voltage-gated potassium channel, KQT; KCNQ2(Kv7.2)/KCNQ3(Kv7.3) (Homo sapiens); assay: Activation of human Kv7.2/7.3 assessed as difference in G-V midpoint between pre-compound and post-compound conditions at 0.4 uM at -90 mV holding potential by QPatch method; type: protein-complex assay
[25] = target: T2, Voltage-gated potassium channel, KQT; KCNQ2(Kv7.2)/KCNQ3(Kv7.3) (Homo sapiens); assay: Activation of human Kv7.2/7.3 assessed as difference in G-V midpoint between pre-compound and post-compound conditions at 10 uM at -90 mV holding potential by QPatch method; type: protein-complex assay
[26] = target: T2, Voltage-gated potassium channel, KQT; KCNQ2(Kv7.2)/KCNQ3(Kv7.3) (Homo sapiens); assay: Activation of human Kv7.2/7.3 assessed as difference in G-V midpoint between pre-compound and post-compound conditions at 0.016 uM at -90 mV holding potential by QPatch method; type: protein-complex assay
[27] = target: T2, Voltage-gated potassium channel, KQT; KCNQ2(Kv7.2)/KCNQ3(Kv7.3) (Homo sapiens); assay: Activation of human Kv7.2/7.3 assessed as difference in G-V midpoint between pre-compound and post-compound conditions at 0.08 uM at -90 mV holding potential by QPatch method; type: protein-complex assay
[28] = Clearance in human liver microsomes; type: ADME, microsome

Sequence of Voltage-gated potassium channel, KQT; KCNQ2(Kv7.2)/KCNQ3(Kv7.3) (O43526 whole entry): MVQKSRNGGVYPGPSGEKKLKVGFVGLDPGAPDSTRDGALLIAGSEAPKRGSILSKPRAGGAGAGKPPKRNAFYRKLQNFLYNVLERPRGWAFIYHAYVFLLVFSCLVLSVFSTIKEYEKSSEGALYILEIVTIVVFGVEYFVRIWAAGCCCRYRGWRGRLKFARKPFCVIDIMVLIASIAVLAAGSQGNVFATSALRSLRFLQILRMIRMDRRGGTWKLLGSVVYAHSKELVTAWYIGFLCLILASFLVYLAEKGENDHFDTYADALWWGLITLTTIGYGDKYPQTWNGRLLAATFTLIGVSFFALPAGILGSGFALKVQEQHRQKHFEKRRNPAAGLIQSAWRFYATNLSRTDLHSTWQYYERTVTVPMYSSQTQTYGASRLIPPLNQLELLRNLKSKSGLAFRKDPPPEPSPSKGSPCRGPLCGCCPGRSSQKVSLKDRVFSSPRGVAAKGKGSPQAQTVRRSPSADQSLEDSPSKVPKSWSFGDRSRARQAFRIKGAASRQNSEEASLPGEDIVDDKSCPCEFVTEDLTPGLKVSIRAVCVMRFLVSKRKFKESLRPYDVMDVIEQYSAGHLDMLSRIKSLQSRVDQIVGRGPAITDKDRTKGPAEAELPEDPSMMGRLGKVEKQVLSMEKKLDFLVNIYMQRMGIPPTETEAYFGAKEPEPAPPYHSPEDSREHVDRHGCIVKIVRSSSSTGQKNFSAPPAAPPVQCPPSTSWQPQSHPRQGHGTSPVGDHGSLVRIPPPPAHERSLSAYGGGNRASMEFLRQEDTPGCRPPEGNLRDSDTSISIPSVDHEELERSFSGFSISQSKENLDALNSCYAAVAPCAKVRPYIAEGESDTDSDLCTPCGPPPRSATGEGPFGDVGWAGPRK
Sequence of Voltage-gated potassium channel, KQT; KCNQ2(Kv7.2)/KCNQ3(Kv7.3) (O43525 whole entry): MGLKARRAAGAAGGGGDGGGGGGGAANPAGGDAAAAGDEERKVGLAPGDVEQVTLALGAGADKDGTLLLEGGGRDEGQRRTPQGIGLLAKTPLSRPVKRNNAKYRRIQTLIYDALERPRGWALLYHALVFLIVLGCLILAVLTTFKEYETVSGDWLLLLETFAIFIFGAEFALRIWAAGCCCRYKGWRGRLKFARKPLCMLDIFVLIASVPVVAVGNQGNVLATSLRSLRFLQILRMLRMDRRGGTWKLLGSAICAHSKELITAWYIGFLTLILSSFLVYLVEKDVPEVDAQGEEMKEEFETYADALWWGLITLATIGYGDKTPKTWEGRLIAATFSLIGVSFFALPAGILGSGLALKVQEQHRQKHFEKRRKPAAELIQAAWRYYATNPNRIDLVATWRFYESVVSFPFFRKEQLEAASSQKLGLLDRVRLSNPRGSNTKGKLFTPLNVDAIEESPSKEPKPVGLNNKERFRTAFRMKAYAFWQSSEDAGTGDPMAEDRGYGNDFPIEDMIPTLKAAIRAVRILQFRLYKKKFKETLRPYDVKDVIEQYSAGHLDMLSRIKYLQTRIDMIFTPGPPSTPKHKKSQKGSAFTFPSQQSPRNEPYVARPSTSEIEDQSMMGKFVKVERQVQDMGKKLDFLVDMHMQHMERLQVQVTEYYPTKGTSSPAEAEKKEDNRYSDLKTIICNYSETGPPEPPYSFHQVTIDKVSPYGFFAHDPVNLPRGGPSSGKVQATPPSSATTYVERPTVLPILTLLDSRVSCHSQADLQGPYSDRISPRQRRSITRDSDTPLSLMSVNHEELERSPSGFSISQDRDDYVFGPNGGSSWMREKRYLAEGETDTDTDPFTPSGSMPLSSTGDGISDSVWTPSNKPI
Sequence of Voltage-gated potassium channel KCNQ3/KCNQ5 (O43525 whole entry): as above
Sequence of Voltage-gated potassium channel KCNQ3/KCNQ5 (Q9NR82 whole entry): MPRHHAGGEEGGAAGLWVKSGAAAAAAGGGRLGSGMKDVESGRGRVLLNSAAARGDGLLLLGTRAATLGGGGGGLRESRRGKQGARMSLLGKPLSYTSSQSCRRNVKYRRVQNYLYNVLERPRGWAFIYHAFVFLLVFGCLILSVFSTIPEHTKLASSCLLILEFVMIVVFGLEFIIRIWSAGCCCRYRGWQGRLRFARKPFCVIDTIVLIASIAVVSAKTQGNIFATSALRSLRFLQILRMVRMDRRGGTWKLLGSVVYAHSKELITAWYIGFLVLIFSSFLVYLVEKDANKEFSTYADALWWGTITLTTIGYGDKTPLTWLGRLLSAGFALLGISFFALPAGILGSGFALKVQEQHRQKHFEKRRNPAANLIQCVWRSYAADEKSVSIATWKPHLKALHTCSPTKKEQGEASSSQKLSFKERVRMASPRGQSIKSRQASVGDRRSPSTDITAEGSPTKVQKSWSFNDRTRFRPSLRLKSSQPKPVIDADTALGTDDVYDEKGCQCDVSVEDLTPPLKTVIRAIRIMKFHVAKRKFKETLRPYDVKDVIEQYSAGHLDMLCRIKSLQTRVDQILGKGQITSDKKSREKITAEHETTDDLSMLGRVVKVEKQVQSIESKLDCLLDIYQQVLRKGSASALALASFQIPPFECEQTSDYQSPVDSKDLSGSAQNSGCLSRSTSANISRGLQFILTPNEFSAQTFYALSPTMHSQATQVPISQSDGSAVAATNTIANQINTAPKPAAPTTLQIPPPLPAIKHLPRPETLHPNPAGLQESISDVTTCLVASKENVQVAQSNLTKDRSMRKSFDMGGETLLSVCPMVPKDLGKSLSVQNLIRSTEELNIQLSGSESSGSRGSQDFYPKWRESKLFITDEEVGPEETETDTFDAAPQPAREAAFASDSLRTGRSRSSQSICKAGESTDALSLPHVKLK

SMILES | solubility kinetic [3] [µM] | EC50 [4] [µM] | efflux ratio (P-gp) | EC50 [6] [µM] | EC50 [7] [µM] | %max [8] [%] | Activity [20] [µM] | Activity [21] [µM] | other results
CS(=O)(=O)c1cccc([C@H](CO)NC(=O)c2cc(S(F)(F)(F)(F)F)ccc2Oc2ccccc2)c1 | 121 (≈ 65 µg/mL) | > 10 | < 2 | 0.02 to 0.06 | 0.08 | 101 |  |  | Activity (Mus musculus [1]): Active; Activity (Mus musculus [2]): Active; inhibition (INH) [5]: Not Active
O=C(N[C@@H](CO)c1cccc(Cl)c1)[C@H]1CC(F)(F)CC[C@@H]1c1ccccc1 | 318 (≈ 125 µg/mL) | 0.1 | < 2 | 0.1 to 0.3 | 0.36 | 141 |  |  | V1/2 [9]: 10.2 mV; IC50 [10]: 0.28 µM; AUCt/dose (Mus musculus [11]): 0.51 µg·h/mL; Activity (Mus musculus [12]): Dose-dependent effect; V1/2 [13]: 21 mV; clearance [14]: 48 mL/min/kg; Kp [15]: 0.8; V1/2 [16]: 27.8 mV; Activity (Mus musculus [17]): Non-Toxic; V1/2 [18]: 1.8 mV; V1/2 [19]: 29.5 mV
Cc1cc(C)c(NC(=O)C2CC3CCC2C3)c(C)c1 (stereo unspecified) |  | 1.6 |  | 0.04 | 0.5 |  | > 11 | 0.04 | V1/2 [22]: 24.7 to 28.4 mV
O=C(Nc1ccc(Cl)nc1)c1ccc(F)c(F)c1 |  | > 10 |  | 0.46 | > 10 |  | 0.43 to 1.81 | 0.46 | Activity (Mus musculus [12]): Dose-dependent effect; Activity (Mus musculus [17]): Non-Toxic
CS(=O)(=O)c1cccc([C@H](CO)NC(=O)c2cc(C(F)(F)F)ccc2Oc2ccccc2)c1 | 11 (≈ 5.27 µg/mL) |  | < 2 | 0.08 |  | 77 |  |  | 
C[C@H](NC(=O)c1cc(F)c(F)cc1Oc1ccccc1)c1cccc(S(C)(=O)=O)c1 | 145 (≈ 62.6 µg/mL) | 0.16 | < 2 | 0.13 to 0.2 | 0.2 | 132 |  |  | IC50 [10]: 0.11 µM; V1/2 [23]: 23.1 mV; AUCt/dose (Mus musculus [11]): 0.33 µg·h/mL; V1/2 [24]: 14.3 mV; V1/2 [25]: 26.8 mV; Activity (Mus musculus [12]): Dose-dependent effect; Activity (Mus musculus [1]): Active; Activity (Mus musculus [2]): Active; V1/2 [26]: 0.4 mV; clearance [14]: 31 mL/min/kg; Kp [15]: 1.3; Activity (Mus musculus [17]): Non-Toxic; V1/2 [27]: 5.1 mV
C[C@H](NC(=O)[C@H]1CCCC[C@@H]1c1ccccc1)c1ccccc1 | 57 (≈ 17.5 µg/mL) |  | < 2 | 0.25 |  | 115 | > 30 | 0.1 | 
C[C@H](NC(=O)c1cc(C(F)(F)F)ccc1Oc1ccccc1)c1cccc(S(C)(=O)=O)c1 | 57 (≈ 26.4 µg/mL) |  | < 2 | 0.04 |  | 134 |  |  | 
CS(=O)(=O)c1cccc(CNC(=O)c2cc(S(F)(F)(F)(F)F)ccc2Oc2ccccc2)c1 | 7 (≈ 3.55 µg/mL) |  | < 2 | 0.08 |  | 185 |  |  | 
CCOC(=O)Nc1ccc(NCc2ccc(F)cc2)cc1N |  |  |  |  |  |  | > 30 | 0.32 | 
CS(=O)(=O)c1cccc(CNC(=O)c2cc(C(F)(F)F)ccc2Sc2ccccc2)c1 | 34 (≈ 15.8 µg/mL) |  | < 2 | 0.2 |  | 175 | > 30 | 0.02 | CLH [28]: > 3 mL/min/g
O=C(N[C@@H](CO)c1ccccc1)[C@H]1CC(F)(F)CC[C@@H]1c1ccccc1 | 332 (≈ 119 µg/mL) |  | < 2 | 1.3 |  | 108 |  |  | 
C[C@H](NC(=O)[C@H]1CC(F)(F)CC[C@@H]1c1ccccc1)c1ccccc1 | 25 (≈ 8.59 µg/mL) | 4 | < 2 | 0.2 to 0.4 | 0.4 | 140 |  |  | 
O=C(N[C@@H](CO)c1cccc(C(F)(F)F)c1)[C@H]1CC(F)(F)CC[C@@H]1c1ccccc1 | 119 (≈ 50.9 µg/mL) | 0.02 | < 2 | 0.05 to 0.08 | 0.25 | 96 |  |  | 
CS(=O)(=O)c1cccc(CNC(=O)c2cc(C(F)(F)F)ccc2Oc2ccccc2)c1 | 23 (≈ 10.3 µg/mL) |  | < 2 | 0.16 |  | 245 | > 30 | 0.05 | 
O=C(N[C@@H](CO)c1ccccc1)[C@H]1CCCC[C@@H]1c1ccccc1 | 455 (≈ 147 µg/mL) |  | < 2 | 0.79 |  | 165 |  |  | 
